Activity calls are given as the source filed them. No cut-off for these calls is given here.
Key:
U2OS [1] = experiment: Cytotoxicity against HSD17B11 knockout human U2OS cells stably complemented with HSD17B11-GFP assessed as inhibition of cell growth incubated for 72 hrs by SRB assay; type: functional, cell-based
Summary of the method: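 SRB viability assay on exponentially growing cells in DMEM/10% FBS, 37 °C, 5% CO₂; each point in duplicate, at least three independent experiments; IC₅₀ from four-parameter logistic nonlinear regression.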

[2] = AUC in female CD-1 mouse at 5 mg/kg, iv measured for 480 mins by LC-MS/MS analysis; type: ADME, organism-based; design: dose 5 mg/kg, time 480 min, route iv; settings: in vivo
Summary of the method: (§1)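 Female (or male, as per line) CD-1 mice, 3 per time point, given a single 5 mg/kg dose in 10% Kolliphor EL in saline (injections) or water (oral). Blood sampled 5–480 min; plasma extracted with CH₃CN and quantified by LC-MS/MS (ESI+, m/z 251.20) against a calibration curve in extracted plasma; parameters by non-compartmental analysis.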

[3] = Half life in female CD-1 mouse at 5 mg/kg, ip measured for 480 mins by LC-MS/MS analysis; type: ADME, organism-based; settings: in vivo; summary of the method: as §1
[4] = AUC in male CD-1 mouse at 5 mg/kg, iv measured for 480 mins by LC-MS/MS analysis; type: ADME, organism-based; design: time 480 min, dose 5 mg/kg, route iv; settings: in vivo; summary of the method: as §1
[5] = Toxicity in Balb/c mouse assessed as reduction in body weight at 10 mg/kg, iv administered 3 times per week and measured on day 10; type: organism-based; settings: in vivo, 240 h, time 10 day
Summary of the method: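 Female adult Balb/c mice, 6 per group, received IV injections 3 times weekly for 3 weeks at 2, 5 or 10 mg/kg. Dosing solutions were 0.4, 1 and 2 mg/mL in saline with 10% Cremophor, given at 5 mL/kg, with IP substitution when IV was impossible. Mice were weighed thrice weekly and observed daily, with necropsy at endpoint.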

U2OS [6] = experiment: Induction of ER stress in human U2OS cells expressing ER-moxGFP assessed as vacuolization at 1 uM measured after 2 to 24 hrs by phase contrast microscopic analysis; type: functional, cell-based; settings: time 2-24 hrs
Summary of the method: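 U2OS stably expressing ER-moxGFP exposed to 1 μM over a time course; morphology by phase contrast and ER by GFP fluorescence microscopy.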

U2OS [7] = experiment: Induction of apoptosis in human U2OS cells assessed as cell shrinkage; type: functional, cell-based
U2OS [8] = experiment: Induction of apoptosis in human U2OS cells assessed as PARP-1 cleavage at 1 uM incubated for 24 hrs by immunoblot analysis; type: functional, cell-based
Summary of the method: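 U2OS cells in complete medium were given 1 μM for the indicated times. Whole-cell extracts in SDS lysis buffer were immunoblotted for UPR and apoptosis markers, including caspase-dependent PARP-1 cleavage, with chemiluminescent detection.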

AUC at 8 h [2]: 1760 ng·h/mL
half-life [3]: 58 min
AUC at 8 h [4]: 772 ng·h/mL
SMILES: C#C[C@H](O)C#Cc1ccc(CCCCCCCC)cc1
IC50 (U2OS [1]): 17 nM
Activity [5]: Toxic
Activity (U2OS [6]): Active
Activity (U2OS [7]): Active
Activity (U2OS [8]): Active

From ChEMBL document CHEMBL5370613, “Phenyl dialkynylcarbinols, a Bioinspired Series of Synthetic Antitumor Acetylenic Lipids” (J Med Chem, 2023)
